Bioassay records (PubChem)
697 NFkB inh – inhibitors of PMA/ionomycin-induced NF-kB reporter, 697 cells, primary screen, B-cell NF-kB inhibitor project, cell-based, luminescence, uHTS; 697 B-cell NF-kB luciferase reporter, 16 h; inhibition, % at 4 µM; 0.33% of 330,000 active; AID 435022, 2010; in the data active means inhibition above about 35%
NR2E3 ag-1 – inhibitors of NR2E3-RetCOR corepressor binding, primary screen, NR2E3 agonist project, biochemical, TR-FRET, GST-NR2E3, biotin-RetCOR; 1536-well; inhibition of corepressor binding, % at 4.78 µM; 0.12% of 320,000 active; AID 2300, 2010;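 active means percent inhibition above the cutoff of mean plus 3 SD of all tested compounds, set per screening campaign, cut at about 20% in these data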;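 further: 0% = DMSO wells and 100% = biotin wells as full block of FRET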
Target sequence (Q9Y5X4 whole entry, looked up): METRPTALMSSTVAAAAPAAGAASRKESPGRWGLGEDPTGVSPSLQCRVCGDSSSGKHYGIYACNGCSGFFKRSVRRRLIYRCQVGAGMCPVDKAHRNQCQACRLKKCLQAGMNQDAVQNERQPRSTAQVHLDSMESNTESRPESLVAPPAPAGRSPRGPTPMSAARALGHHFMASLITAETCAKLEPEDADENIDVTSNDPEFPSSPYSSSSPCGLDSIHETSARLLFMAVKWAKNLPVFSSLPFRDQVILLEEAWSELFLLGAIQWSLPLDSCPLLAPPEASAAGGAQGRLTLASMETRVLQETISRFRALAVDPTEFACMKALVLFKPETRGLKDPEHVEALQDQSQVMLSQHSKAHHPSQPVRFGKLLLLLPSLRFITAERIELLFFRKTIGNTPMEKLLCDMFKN
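Format: 1536-well format; test system: GST-NR2E3 and biotin-RetCOR proteins; read-out basis: percent inhibition of TR-FRET ratio; timing: 5 h incubation at 4 °C; detection: time-resolved FRET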
NR2E3 ag-2 – NR2E3 agonists in two-hybrid cells, primary screen, cell-based, luminescence, CHO-S, Gal4-NCOR/VP16-NR2E3. Photoreceptor-specific nuclear receptor (Homo sapiens), Q9Y5X4. luciferase. inhibition of corepressor binding, % at 3.98 µM. 0.35% of 360,000 active. AID 602229, 2012;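 active means inhibition above the mean of all tested compounds plus 3 SD, cut at about 70% in these data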;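 further: 0% = DMSO with NR2E3 transfected cells and 100% = cells lacking NR2E3 construct; higher means lower luciferase signal from less NR2E3 corepressor binding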
Jurkat NFkB inh – inhibitors of induced NF-kB luciferase reporter, primary screen, TCR NF-kB activation inhibitor project, cell-based, luminescence, uHTS | Jurkat, PMA/ionomycin-induced NF-kB luciferase reporter | inhibition, % at 4 µM | 0.53% of 330,000 active | AID 435003, 2010; in the data active means inhibition above about 50%
FGF22 binding – binders of human FGF22 protein, primary screen, FGF22 synaptogenesis inhibitor project, biophysical, thermal shift, single point. Fibroblast growth factor 22 (Homo sapiens), Q9HCT0. recombinant FGF22 thermal shift, SYPRO orange fluorescence; percent of sucrose octasulfate shift, DMSO zero. activity (Tm shift, normalised), % at 9.99 µM. 1.5% of 340,000 active;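 active means mean Tm shift, scaled 0 neutral to 100 positive control, at about 1.3% or above, every replicate too, limit read from the data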
miR122 inh – miR-122 Renilla sensor signal increase in Huh7, primary screen, miR-122 inhibitor project, cell-based, single point, plate reader | Huh7 miR-122 Renilla luciferase sensor, 48 h; neutral wells = 0, positive control = 100 | activation (reporter increase), % at 12.5 µM | 0.3% of 340,000 active | AID 602342, 2012;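 active means mean replicate activation score at least 90 and every replicate individually at or above 90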;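 further: higher luciferase means less miR-122 activity so hits act as miR-122 inhibitors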
The depositor's hits bear a star; x = no result given; [ ] = dose if it differs, or a comment. Only some compounds are listed: those with a hit (about 2.2% of all), similar ones and a draw of the others.

SMILES	697 NFkB inh	NR2E3 ag-1	NR2E3 ag-2	Jurkat NFkB inh	FGF22 binding	miR122 inh
Cc1ccccc1-c1cnc(C(O)c2ccc(F)c(F)c2)[nH]1 (configuration not stated)	x	x	-37.1	x	0.4	92.9*
O=C(c1cc2sccc2n1Cc1ccccc1)N1CCN(c2nc3ccccc3s2)CC1	-12.0	2.6	79.6*	32.2	x	-8.2
O=C(c1cc(COc2ccc(-n3cncn3)cc2)on1)N1CCCC1	-13.3	0.9	-10.9	-1.3	-0.2	x
CC(C)(C)N1NC2(CCCCC2)NC1=S	3.6	-3.7	-0.2	0.2	43.1*	-2.9
COc1cccc(-c2ccc([C@H]3[C@@H](CO)N4C(=O)CN(C(=O)c5cccnc5)C[C@H]34)cc2)c1	x	x	x	x	-0.4	x
Cc1cccc(-c2ncc(CN3CCN(CC(C)C)C(CCO)C3)cn2)c1 (configuration not stated)	-14.4	1.0	-4.9	-19.6	42.9*	x
COc1ccc(-n2nnnc2/C=C/Nc2cc(C(F)(F)F)ccc2OC)cc1	25.3	3.9	17.0	7.9	-0.1	-0.6
CC[C@H](C)[C@H](NC(N)=O)C(=O)NCCc1ccc(Cl)cc1	-6.3	-1.1	-9.2	10.3	43.7*	x
COc1ccccc1OCC(=O)N/N=C1/C=C(C)CC1	2.5	-1.6	-36.9	15.6	43.2*	x
Cc1ccc(C(=O)N2CCN(S(=O)(=O)c3ccc(C)c([N+](=O)[O-])c3)C2)cc1	18.0	2.1	-3.0	21.6	43.6*	-3.5
COc1ccc(NS(=O)(=O)c2cc3c(cc2C)N(C)CCO3)cc1	9.4	-0.3	-4.9	6.3	0.0	95.3*
COCC#Cc1cnc2c(c1)C(=O)N([C@@H](C)CO)C[C@@H](C)[C@H](CN(C)C)O2	x	x	x	x	-0.2	-0.6[16.7 µM]
O=S(=O)(Nc1ncnc2scc(-c3ccc(F)cc3)c12)c1cc(F)ccc1F	-13.4	1.9	-8.7	3.3	2.8*	4.7
CN(CC(=O)Nc1cccc(F)c1)C(=O)c1ccc(N2CCOCC2)c([N+](=O)[O-])c1	-7.1	3.4	9.5	3.9	0.0	2.9
CCNC(=O)[C@H]1[C@H](CO)[C@H]2Cn3c(ccc(-c4ccccc4OC)c3=O)[C@H]2N1CC	x	x	x	x	0.1	1.7[16.7 µM]
O=c1cnnc(SCc2ccc([N+](=O)[O-])cc2)[nH]1	-22.2	1.8	-5.1	-7.4	43.5*	x
N#C[C@@H]1[C@@H](c2ccccc2)[C@H](CO)N1C(=O)Cc1ccccc1	x	x	x	x	0.1	x
O=C(C[C@@H]1CC[C@H]2[C@@H](COC[C@@H](O)CN2C(=O)c2cnccn2)O1)NCc1ccc(Cl)cc1	x	x	x	x	0.0	6.3[16.7 µM]
CCN(CC)c1ccc(/C=C(\C#N)C(N)=O)cc1	x	x	9.8	x	43.0*	x
O=C(C1=C(O)C(=O)N(CC2CCCO2)C1c1ccccc1Cl)c1ccco1 (configuration not stated)	6.5	13.3	-23.2	19.8	-0.2	-0.5
Cc1noc(C)c1S(=O)(=O)N(C)C[C@@H]1OCCCC[C@H](C)Oc2ccc(NS(=O)(=O)c3ccc(F)cc3)cc2C(=O)N([C@H](C)CO)C[C@@H]1C	x	x	x	x	-0.6	-9.1[16.7 µM]
CCOc1cc(S(=O)(=O)NCc2cccs2)ccc1Cl	-0.5	-3.4	-5.3	-3.2	x	51.1
O=C(NC(=S)Nc1ccc(Cc2ccncc2)cc1)c1ccccc1F	-4.0	-3.1	-18.9	4.7	43.6*	x
CCC(=O)N1[C@@H](CO)[C@@H]2c3ccccc3N(S(=O)(=O)c3ccccc3)C[C@@H]21	x	x	x	x	-0.2	8.3[16.7 µM]
CCn1c(SCC(=O)Nc2ccc(N3CCOCC3)cc2)nnc1-c1ccc(OC)cc1	-4.7	-0.8	0.1	-18.5	0.1	141.6*
COC(=O)C1CCN(C(=O)Cc2ccccc2OC)CC1	3.9	-2.0	-14.9	-9.4	43.1*	4.3
Cc1ccc(NC(=O)CN2C(=O)S/C(=C/c3ccc(-c4cccc(C(=O)O)c4)o3)C2=O)cc1	x	x	-28.8	x	43.4*	x
